CAL PDZ FP-1: inhibitors of human CAL PDZ peptide binding | purified CAL PDZ, TMR-peptide fluorescence polarization, 1 h | inhibition, % at 24.9 µM | actives 0.92% (n = 300,000) | AID 602252;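 active = mean inhibition of at least 30% with at least half of replicates also reaching 30%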;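 also: 0% = DMSO neutral control and 100% = excess unlabeled competitor peptide PRC23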
miR-122 sensor: miR-122 inhibition in Huh7 cells | Huh7 miR-122 Renilla luciferase sensor, 48 h; neutral wells = 0, positive control = 100 | activation (reporter increase), % at 12.5 µM | actives 0.3% (n = 340,000);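 active = mean replicate activation score at least 90 and every replicate individually at or above 90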;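 also: higher luciferase means less miR-122 activity so hits act as miR-122 inhibitors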
CAL PDZ FP-2: blocks peptide binding to human CAL PDZ domain; actives 0.02% (n = 330,000); inhibition, % at 20 µM; Q9HD26; purified CAL PDZ, TMR-peptide fluorescence polarization, 1 h;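 active = highest replicate inhibition of at least 40%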;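 also: plate controls were DMSO neutral control wells for no effect and unlabeled competitor peptide control wells for full effect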
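Test system: purified CerCALP PDZ construct; Compound dosing: one concentration, 20 µM compound; Also added: TMR-labelled reporter peptide T*-PRC34 bound in PDZ groove; Read-out: inhibition from polarization loss; Controls: unlabelled peptide and DMSO controls; Signal: FP readout, S and P plane fluorescence; Incubation: 1 h at RT.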
SR-BI DiI inh: mouse SR-BI HDL lipid transfer inhibition. Q61009. ldlA[mSR-BI] CHO cells, DiI-HDL uptake fluorescence, 3 h. inhibition, % at 12.5 µM. actives 0.96% (n = 320,000). AID 488896;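 active = mean replicate inhibition of at least 70% and a set share of replicates each scoring 70 or more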;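 also: 0% = median of neutral control wells and 100% = median of positive control wells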
Target sequence (Q61009 whole entry, looked up): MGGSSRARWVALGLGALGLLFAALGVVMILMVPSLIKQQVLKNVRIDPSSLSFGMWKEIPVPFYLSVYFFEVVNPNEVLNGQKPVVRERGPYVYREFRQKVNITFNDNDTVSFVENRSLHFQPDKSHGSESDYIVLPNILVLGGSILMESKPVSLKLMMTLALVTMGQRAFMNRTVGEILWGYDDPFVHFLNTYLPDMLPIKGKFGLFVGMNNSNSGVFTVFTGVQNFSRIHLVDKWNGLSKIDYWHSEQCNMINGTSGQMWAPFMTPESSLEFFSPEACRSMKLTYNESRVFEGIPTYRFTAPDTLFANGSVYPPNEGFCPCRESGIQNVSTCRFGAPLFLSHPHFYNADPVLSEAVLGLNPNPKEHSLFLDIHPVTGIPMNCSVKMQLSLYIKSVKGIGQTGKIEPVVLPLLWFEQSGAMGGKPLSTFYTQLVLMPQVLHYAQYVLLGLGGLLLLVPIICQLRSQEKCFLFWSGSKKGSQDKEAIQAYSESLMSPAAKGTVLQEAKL
SR-BI DiI-HDL act: enhances SR-BI lipid uptake from DiI-HDL. CHO ldlA[mSR-BI] cells, DiI-HDL uptake fluorescence, 3 h; 100 = double the neutral-control signal. activation, % at 12.5 µM. actives 0.096% (n = 320,000);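 active = mean replicate activation of at least 60% and every replicate at or above 60%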;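 also: 0% = median plate neutral-control signal and 100% = twice that signal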
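System: CHO ldlA[mSR-BI] cells / Medium: HEPES-buffered (25 mM, pH 7.4) F12 plus 0.5% BSA / Probe or stimulus: labelled HDL, 10 µg/mL / Doses: single compound concentration, delivered by pin transfer / Schedule: 3 h, 37 °C / Measured by: DiI fluorescence, bottom read / Measure: cell-associated DiI fluorescence as measure of HDL uptake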
ARNT TACC3 PPI: disrupts binding between human ARNT and TACC3 | AlphaScreen His-ARNT PAS-B/GST-TACC3 binding, luminescence; TACC3 fragment carries E629A point mutation | inhibition, % at 9.99 µM | Q9Y6A5 | actives 0.66% (n = 390,000);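 active = mean inhibition of replicates at least 50% and at least half of replicates each reaching 50%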;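 also: 0% = complete ARNT plus TACC3 wells and 100% = ARNT alone without TACC3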
Numbers without * were called inactive; ? = inconclusive; · = not tested or not shown; + = active, no number; ! = not active in a repeat; [ ] = remark or other dose. Rows were chosen to be rich in hits. Some 2.1% of all compounds tested hit in one or more screens of this group.

SMILES	CAL PDZ FP-1	miR-122 sensor	CAL PDZ FP-2	SR-BI DiI inh	SR-BI DiI-HDL act	ARNT TACC3 PPI
COc1cc(/C=N/NC(=S)NC2CC3C=CC2C3)cc(OC)c1OC (stereo not drawn)	-3	-2	-1	15	-15	0
CNC(=S)N/N=C/c1cc(Br)cc(Br)c1O	-1	·	-3	3	-3	48*
CCCOc1ccc(C(=O)O)cc1	77*	0	1	-26	26	-3
C[C@H](CO)N1C[C@H](C)[C@@H](CN(C)Cc2ccc(C(=O)O)cc2)Oc2ccc(NS(=O)(=O)c3ccc(Cl)cc3)cc2CC1=O	·	4[16.7 µM]	·	·	·	·
COc1ccc(C(CC(=O)N2CCCC2)c2c(OC)cc(OC)c3c(-c4ccccc4)cc(=O)oc23)cc1 (stereo not drawn)	-2	67	-1	-19	19	-1
COc1ccc(N2CCN(C(=O)CN3C(=O)NC4(CCCCCC4)C3=O)CC2)cc1	59*	·	0	12	-12	0
Cc1c(NC(=S)N/N=C/c2cc([N+](=O)[O-])ccc2O)c(=O)n(-c2ccccc2)n1C	-3	-2	-2	·	·	70*
CC(C)NC(=O)N1[C@@H](CO)[C@H](c2ccccc2)[C@@H]1CNC(=O)CN(C)C	·	14[16.7 µM]	·	·	·	-10
CCNc1nc(NCC)nc(N(C)N)n1	-2	-4	0	-16	16	70*
Cc1ccc(S(=O)(=O)N(C)C[C@@H]2Oc3ccc(NC(=O)Nc4ccc5c(c4)OCO5)cc3CC(=O)N([C@@H](C)CO)C[C@@H]2C)cc1	·	113*[16.7 µM]	·	·	·	10
CCC(=O)N1[C@@H]2c3cccc(=O)n3C[C@@H]2[C@@H](CO)[C@@H]1C(=O)NCc1ccc(F)cc1	·	·	·	·	·	-3
O=C(N/N=C/c1ccc(O)c2ncccc12)c1cccc(Br)c1	·	-14	-1	72*	-72	13
Cc1cccc(NC(=O)c2cc(-c3cc(C)cc(C)c3O)n[nH]2)c1	-3	5	·	72*	-72	9
CCCCNC(=O)CCc1c(C)nc2nc(-c3cc(OC)cc(OC)c3)nn2c1C	-22	3	-2	-2	2	-6
COc1ccc(C(=O)NCC(=O)NCc2ccncc2)cc1	124*	-4	-3	-8	8	-3
CCOC(=O)c1ccc(NC(=O)Nc2ccc(OC)c(OC)c2)cc1	0	4	-1	13	-13	-6
CC(C)(C)OC(=O)N1CCC[C@H]1C(=O)N/N=C/c1cccc2cccnc12	-4	·	-1	-14	14	91*
O=C(CSC1=NNC(c2ccccn2)S1)Nc1ccc(C(F)(F)F)cc1 (stereo not drawn)	7	6	2	95*	-95	76*
Cc1ccccc1C(=O)NNC(=O)C12CC3CC(CC(C3)C1)C2	1	·	-2	8	-8	13
O=C(O)C1Nc2c(O)cccc2C2C=CCC12 (stereo not drawn)	-4	·	0	14	-14	75*
CC(C)C(c1nnnn1C1CCCCC1)N1CCc2ccccc21 (stereo not drawn)	2	-4	0	-6	6	·
CN(CC(=O)NCCCN1CCOCC1)S(=O)(=O)c1ccc(Br)cc1	1	-1	-1	78*	-78	-8
O=C(C[C@@H]1CC[C@H](NS(=O)(=O)c2ccccc2)[C@H](CO)O1)NCCN1CCCCC1	·	·	·	·	·	-2
NNC(=O)c1ccc(N2CCc3ccccc32)c([N+](=O)[O-])c1	2	1	0	79*	-79	8
N#C/C(C(N)=O)=c1/ccc2c(c1)N1C3=C(CCCC3)CC3CCCCC31N=2 (stereo not drawn)	·	·	·	?	-81	65*
SMILES	CAL PDZ FP-1	miR-122 sensor	CAL PDZ FP-2	SR-BI DiI inh	SR-BI DiI-HDL act	ARNT TACC3 PPI
C[C@@H]1CCCCO[C@@H](CN(C)C(=O)C2CCCCC2)[C@H](C)CN([C@@H](C)CO)C(=O)c2cc(NS(=O)(=O)c3ccc(Cl)cc3)ccc2O1	·	-10[16.7 µM]	·	·	·	-1
O=C(Nc1ccccc1)N1CCCCN2[C@H](CO)[C@@H](c3ccc(C#CC4CC4)cc3)[C@@H]2C1	·	17[16.7 µM]	·	·	·	+
COc1ccc2ccccc2c1/C=N/NC(=O)c1nnn(-c2nonc2N)c1C(C)C	-4	8	0	77*	-77	-8
Cc1ccc(S(=O)(=O)N2CC[C@@H]3[C@H]2c2cc(C#Cc4cccnc4)ccc2N(C)[C@H]3CO)cc1	·	-15[16.7 µM]	·	·	·	41
O=C(CCCC(=O)NN=Cc1ccc(Cl)cc1Cl)NN=Cc1ccc(Cl)cc1Cl	-1	·	-1	96*	-96	2
CSCCOC(=O)c1[nH]c2c(c1C)C(=O)CC(c1ccco1)C2 (stereo not drawn)	·	25	-1	29	-29	0
CO[C@H]1CN(C)C(=O)c2ccc(NC(C)=O)cc2OC[C@@H](C)N(CC2CCCCC2)C[C@@H]1C	·	·	·	·	·	0
O=C(O)c1ccccc1NS(=O)(=O)c1cccc(C(F)(F)F)c1	·	-1	-4	-23	23	-74
CO[C@@H]1CN(C)C(=O)c2ccc(NC(=O)c3cccc(F)c3)cc2OC[C@@H](C)N(C)C[C@H]1C	·	6[16.7 µM]	·	·	·	-3
C[C@@H]1CN([C@H](C)CO)S(=O)(=O)c2ccc(C3=CCCCC3)cc2O[C@@H]1CN(C)C(=O)C1CCC1	·	-4[16.7 µM]	·	·	·	0
Cc1ccc(-c2nc3ccccc3c(=O)o2)cc1	48*	2	35	3	-3	-2
C[C@H](CO)N1C[C@H](C)[C@@H](CN(C)Cc2ccc(Cl)c(Cl)c2)Oc2c(NS(=O)(=O)c3ccccc3)cccc2C1=O	·	106*![16.7 µM]	·	·	·	1
Cc1cc([N+](=O)[O-])nn1CC(=O)N(C)C1CCCCC1	54*	-1	-1	-11	11	·
Cn1c(SCc2ccccc2)nnc1-c1ccc(O)cc1	-1	7	0	13	-13	+
CO[C@@H]1CN(C)C(=O)c2ccc(NS(=O)(=O)CC(F)(F)F)cc2OC[C@@H](C)N(Cc2ccccn2)C[C@H]1C	·	·	·	·	·	30
CCc1ccc(NC(=O)NNC(=O)c2cc3ccccc3cc2O)cc1	-3	·	-2	38	-38	-4
COc1ccc(C(C)(C)C)cc1NC(=O)COC(=O)C1=NNC(=O)CC1	133*	4	0	-4	4	0
COCC(=O)Nc1ccc2c(c1)OC[C@@H](C)N(CCC(F)(F)F)C[C@H](C)[C@H](OC)CN(C)C2=O	·	·	·	·	·	-2

Screening results: PubChem, Broad Institute
